The source of these data is paper PMC3085913 (NeuroImage, 2011).

Entries after “also recorded” stand apart in the source; their conditions may differ.

Data set [1] has as its system blood brain barrier. The conditions noted are these: rodents, after intra-arterial carotid injection; ref McCarty et al., 2009; cited from earlier work.
Data set [2] relates to humans. The following applies: patients, ref Castillo et al., 2009, Tang and Lobel; cited from earlier work.
Data set [3] has as its system N2a mouse neuroblastoma cells. Nature of the data set: MTS cell proliferation. It is filed as cell-based. The conditions noted are these: 72 hrs.
In data set [4] the test system is Aβ plaques in APP and APP/PS1 transgenic AD mice. The conditions noted are these: MRI after injection; ref Wadghiri et al., 2003; cited from earlier work.
For data set [5], the system named is amyloid plaques in APP/PS1 Tg and wild-type mouse brain. It counts as in vivo. The following applies: two 14-month-old APP/PS1 mice, before and 6 hs after contrast injection; data not shown. Summed up: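 Mice received the test conjugate at 0.2 mmol Fe/kg in 200 μl 15% mannitol/PBS by right femoral vein infusion at 60 μl/min, under isoflurane (2.5% induction, 1–1.5% maintenance). Scanned 6 h post-injection; two 14-month-old APP/PS1 mice were also scanned pre-injection. 3D four-echo acquisition; third echo (TE=12.3 ms) gave the T2*-weighted images. Checked against matched immunostained sections.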

For data set [6], the system named is APP/PS1 Tg and wild-type mice. Briefly: Toxicity observed in experimental animals. The conditions noted are these: 0.2 mmol Fe/kg femoral i.v. with 15% mannitol. It counts as in vivo, mouse.
The subject of data set [7] is APP/PS1 Tg versus wild-type mouse brain (amyloid plaques). Nature of the data set: Voxel-based morphometry. It is filed as in vivo. The conditions noted are these: for VBM cluster T-score: WT n=12 vs AD Tg n=13; for VBM cluster Extent: WT n=12 vs AD Tg n=13 after contrast injection.
Data set [8] deals with APP/PS1 Tg and wild-type mouse brain (amyloid plaques). Nature of the data set: ROI-based absolute T2* measurement, in vivo μMRI. The conditions noted are these: contrast injected APP/PS1 Tg versus contrast injected wild-type mice.
In data set [9] the test system is amyloid plaques in APP/PS1 Tg mouse brain. It counts as in vivo. The following applies: femoral i.v. with mannitol; third echo, TE = 17.5. Summed up: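 Aged 13–17-month APP/PS1 mice and age-matched C57Bl/6J controls received the test conjugate at 0.2 mmol Fe/kg in 200 μl 15% mannitol/PBS, infused via right femoral vein at 60 μl/min under isoflurane. Later: pentobarbital 150 mg/kg i.p., transaortic perfusion with PBS then 4% paraformaldehyde. Extracted brains scanned overnight, up to four together; third echo of four-echo set. 6E10/4G8 histology for matching. 13 Tg vs 12 wild-type.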

Regarding `OC[C@@H](O)[C@@H](O)[C@H](O)[C@H](O)CO` [mannitol], in data set [1], the “time of maximum BBB disruption, intra-arterial carotid” value is 5 min. The “tolerability of intravenous mannitol (in words)” value in data set [2] is “much better tolerated and is used safely in patients”.

With “Aβ1-42: Aβ 1-42 peptide synthesized in the W.M. Keck Facility at Yale University [reference compound]”, in [3] (10 μM, MTS, 490 nm, percent of non-treated control), the “reduction in cell viability” value turned out to be 50%.

As for “MION-Aβ1-40: Aβ1-40 magnetically labeled with monocrystalline iron oxide nanoparticles (MION)”, the “plaque visualization as hypointense spots (in words)” value in data set [4] is “hypointense spots characterized by loss of signal intensity”.

As to “USPIO-Aβ1-42: ultrasmall superparamagnetic iron oxide (USPIO) nanoparticles linked to Aβ1-42 peptide using standard EDC/NHS coupling methods”, the “cell viability, USPIO versus USPIO-Aβ1-42 (significance in words)” value in data set [3] (bound Aβ1-42 10 μM, Newman-Keuls post-hoc) is listed as “did not differ significantly”. Also, the “cell viability versus control untreated cells (significance in words)” value in data set [3] (bound Aβ1-42 10 μM, USPIO matched, Newman-Keuls post-hoc) was “did not differ significantly”. For the same molecule, the “amyloid plaque detection pre- versus postinjection” value in [5] is reported as “Amyloid plaques were only detected in the postinjection images”. Moreover, in data set [6], the “toxicity in experimental animals (in words)” value is reported as “no evidence of toxicity in our experimental animals”. In addition, the “VBM difference in cerebellum (in words)” value in [7] (APP/PS1 (n=13) versus wild-type (n=12), USPIO-Aβ1-42 injected) is “No differences were seen in the cerebellum”. Moreover, the “VBM cluster T-score” value in data set [7] (cluster AuD, Cortex (R)) is 3.02; in data set [7] (cluster FrA, Cortex (L)), 5.03; in data set [7] (cluster HDB, Cortex (R)) it was 4.02; in data set [7] (cluster LEnt, Cortex (L)), 3.78; in [7] (cluster M1, Cortex (L)), 3.48; in data set [7] (cluster M2, Cortex (R)), 3.71. The “VBM cluster T-score” value in [7] (cluster PoDG, Hippocampus (R)) came out at 4.42; in data set [7] (cluster RSG, Cortex (L)), 5.00; in [7] (cluster S1BF, Cortex (L)), 4.92; in data set [7] (cluster S1FL, Cortex (L)) it was 3.30; in data set [7] (cluster S1FL, Cortex (R)) it was 4.27; in data set [7] (cluster SuG, Colliculus (R)), 4.72. Also, the “VBM cluster Extent” value in data set [7] (cluster AuD, Cortex (R)) is recorded as 1388 voxels; in data set [7] (cluster FrA, Cortex (L)) it was 1123 voxels; in [7] (cluster HDB, Cortex (R)), 685 voxels; in data set [7] (cluster LEnt, Cortex (L)), 656 voxels; in data set [7] (cluster PoDG, Hippocampus (R)) it was 20830 voxels; in data set [7] (cluster RSG, Cortex (L)), 1624 voxels. Further, the “VBM cluster Extent” value in [7] (cluster S1BF, Cortex (L)) was 36911 voxels; in data set [7] (cluster S1FL, Cortex (L)) it was 653 voxels; in data set [7] (cluster S1FL, Cortex (R)), 4637 voxels; in data set [7] (cluster SuG, Colliculus (R)), 2194 voxels. In addition, the “p, T2* difference in left and right cortex (Figure 5C)” value in data set [8] is listed as < 0.01. Also, in data set [9], the “plaque detection on ex vivo μMRI, APP/PS1 mice” value is on record as “Amyloid plaques were also detected; also recorded: Many plaques can be detected in APP/PS1 mice”.
